How the values were obtained:
[1] = Cytotoxicity against human HuH5.2 cells assessed as reduction in cell viability after 72 hrs by MTS assay; type: cell-based, Huh-5-2
In short: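 Huh 5-2 cells carrying the genotype 1b I389luc-ubi-neo/NS3-3'/5.1 replicon were seeded at 6 500 cells/well in medium without Geneticin one day ahead. Compounds (DMSO stock) were added as 1:5 four-step or 1:2 eight-step dilutions for 72 h at 37 °C.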

[2] = system: Hepatitis C virus; test: Antiviral activity against HCV genotype 1b infected in human HuH5.2 cells with persistent I389luc-ubi-neo/NS3-3'/5.1 replicon after 72 hrs by luciferase reporter gene assay; type: functional, cell-based, Hepacivirus hominis; details: Huh-5-2, 72 h
In short: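 Huh 5-2 cells carrying the genotype 1b I389luc-ubi-neo/NS3-3'/5.1 replicon were seeded at 6 500 cells/well in Geneticin-free DMEM/10% FCS and left overnight. Compounds from DMSO stocks were added in a four-step 1-to-5 series for the first screen or an eight-step 1-to-2 series for dose-response curves, then 72 h at 37 °C. Luciferase luminescence after lysis, as % of untreated controls, gave EC50; mean of ≥2 experiments.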

[3] = Selectivity index, ratio of CC50 for human HuH5.2 cells to EC50 for HCV genotype 1b infected in human HuH5.2 cells with persistent I389luc-ubi-neo/NS3-3'/5.1 replicon
[4] = Inhibition of HCV NS3 helicase DNA unwinding activity using fluorescent DNA substrate by molecular beacon assay; parameters: species or system Hepacivirus hominis
In short: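 Molecular beacon unwinding reaction: 25 mM MOPS pH 6.5, 1.25 mM MgCl2, 5% DMSO, 5 µg/ml BSA, 0.01% Tween20, 0.05 mM DTT, 5 nM fluorescent DNA substrate, 12.5 nM NS3h, 1 mM ATP. Duplicate two-fold dilutions spanned 1 mM to 0.78 µM. Data normalised to no-inhibitor and no-enzyme controls; IC50 from variable-slope Hill fit.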

| Structure (SMILES) | CC50 at 72 h [1] [µM] | EC50 [2] [µM] | Ratio CC50/EC50 [3] | EC90 [2] [µM] | IC50 [4] [µM] |
| --- | --- | --- | --- | --- | --- |
| COc1ccc(OC)c(S(=O)(=O)NCCC(=O)N2CCN(C(=O)CCNS(=O)(=O)c3cc(OC)ccc3OC)CC2)c1 | > 79.5 | > 79.5 |  |  |  |
| O=C1N/C(=N/N=C/c2ccccc2O)SC1Cc1ccc(Br)cc1 (centres undefined) | 15.7 | 10.4 | 1.5 |  |  |
| CC(C)Oc1ccc(/C=N/N=C2/NC(=O)C(CC(=O)O)S2)cc1 (centres undefined) | > 149 | 127 | >1.1 |  |  |
| O=S(=O)(NCCCN1CCN(CCCNS(=O)(=O)c2ccc(C(F)(F)F)cc2)CC1)c1ccc(Cl)cc1 | 63.7 | 10.1 | 6.3 | 33.5 |  |
| O=C(CCNS(=O)(=O)c1ccccc1)N1CCN(CCCNS(=O)(=O)c2ccccc2)CC1 | > 202 | > 202 |  | > 202 |  |
| Cc1ccc(S(=O)(=O)NCCCN2CCN(CCCNS(=O)(=O)c3ccc(-c4ccccc4)cc3)CC2)cc1 | 6.55 | 1.98 | 3.3 |  |  |
| CC(=O)c1ccc(NC(=O)CSc2nnc(NC(=O)CCc3ccccc3)s2)cc1 | > 113 | > 113 |  | > 113 |  |
| O=C(CCNS(=O)(=O)c1ccc2ccccc2c1)N1CCN(C(=O)CCNS(=O)(=O)c2ccc3ccccc3c2)CC1 | 40.8 | 12 | 3.4 |  |  |
| Cc1ccc(S(=O)(=O)NCCCN2CCN(CCCNS(=O)(=O)c3ccccc3)CC2)cc1 | 138 | 26.3 | 5.3 |  |  |
| O=S(=O)(NCCCN1CCN(CCNS(=O)(=O)c2ccc(Cl)cc2)CC1)c1ccc(Cl)cc1 | 32.3 | 6.59 | 4.9 |  |  |
| O=S(=O)(NCCCN1CCN(CCCNS(=O)(=O)c2cccnc2)CC1)c1cccnc1 | > 207 | > 207 |  | > 207 |  |
| Cc1ccc(C(=O)C2=C(O)C(=O)N(Cc3ccco3)C2c2cccc(Cl)c2)o1 (centres undefined) | > 126 | 30.6 | >4.1 |  |  |
| Cc1ccc2nc(-c3ccc4nc(-c5ccc(N)cc5)sc4c3)sc2c1S(=O)(=O)O |  |  |  |  | 10 |
| COc1ccc(S(=O)(=O)NCCC(=O)N2CCN(C(=O)CCNS(=O)(=O)c3ccc(OC)cc3)CC2)cc1 | > 87.9 |  |  |  |  |
| O=S(=O)(NCCCN1CCN(CCCNS(=O)(=O)c2ccc(C(F)(F)F)cc2)CC1)c1ccccc1 | 70.8 | 12.1 | 5.8 |  |  |
| Cc1ccc(S(=O)(=O)NCCCN2CCN(C(=O)CCNS(=O)(=O)c3ccc(C)cc3)CC2)cc1 | > 191 | 64.3 | >3 | 173 |  |
| O=S(=O)(NCCCN1CCN(CCCNS(=O)(=O)c2ccccc2Cl)CC1)c1ccccc1Cl | > 182 |  |  |  |  |
| O=S(=O)(NCCCN1CCN(CCCNS(=O)(=O)c2ccccc2)CC1)c1ccccc1 | > 104 | 58.3 | >1.8 |  |  |
| COc1ccc(S(=O)(=O)NCCCN2CCN(CCCNS(=O)(=O)c3ccc(OC)c(OC)c3)CC2)cc1OC | > 166 | 82 | >2 | > 166 |  |
| Cc1ccc(S(=O)(=O)NCCCN2CCN(CCCNS(=O)(=O)c3ccc(C)cc3)CC2)cc1 | > 197 | 19.2 | >10.3 |  |  |
| Cc1ccc2nc(N3C(=O)C(O)=C(C(=O)c4cc5ccccc5o4)C3c3cccc(O)c3)sc2c1 (centres undefined) | > 104 | 35.8 | >2.8 |  |  |
| O=S(=O)(NCCCN1CCN(CCCNS(=O)(=O)c2cccs2)CC1)c1cccs1 | > 203 | 62 | >3.3 | 156 |  |
| O=S(=O)(NCCCN1CCN(CCCNS(=O)(=O)c2ccc(-c3ccccc3)cc2)CC1)c1ccc(Cl)cc1 | 4.43 | 2.12 | 2.1 |  |  |
| COc1ccc(-c2ccc(/C=N/NC(=O)COc3cc(C)ccc3C)o2)cc1Cl | > 121 | 26.4 | >4.5 | > 121 |  |
| O=C(O)C1=CC(=C(c2ccc(O)c(C(=O)O)c2)c2ccc(O)c(C(=O)O)c2)C=CC1=O [AURINTRICARBOXYLIC ACID] |  |  |  |  | 0.3 |
| O=S(=O)(NCCN1CCN(CCNS(=O)(=O)c2ccc(Cl)cc2)CC1)c1ccc(Cl)cc1 | > 95.9 | > 95.9 |  |  | 250 |
